These results are taken from ChEMBL document CHEMBL3286292, “Synthesis and antimicrobial activity of amine linked bis- and tris-heterocycles” (2014).

Molecules are shown by their SMILES. Activity calls are given as the source filed them. The rule behind the calls is not given here.

Holding throughout (type): functional
The subject of test [1] is Staphylococcus aureus. As to the kind of experiment: Antibacterial activity against Staphylococcus aureus assessed as growth inhibition at 25 ug/well after 24 hrs by agar well diffusion method. Conditions: for zone of inhibition at 25 µg/disc: read-out: DIZ. Summed up: (§1)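 Agar well diffusion on […] swabbed with a 24 h broth culture. Samples were dissolved in DMSO and loaded at three per-well amounts into 6 mm wells. Incubation was 37 °C for 24 h, then inhibition zone diameter was read in mm. DMSO served as the negative control. Runs were in duplicate and averaged.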
Background: Agar diffusion results depend on both activity and mobility in agar.

In test [2] the test system is Staphylococcus aureus. In words: Antibacterial activity against Staphylococcus aureus assessed as growth inhibition at 50 ug/well after 24 hrs by agar well diffusion method. Conditions: for zone of inhibition at 50 µg/disc: read-out: DIZ. Summed up: as §1
For test [3], the system named is Staphylococcus aureus. In words: Antibacterial activity against Staphylococcus aureus assessed as growth inhibition at 100 ug/well after 24 hrs by agar well diffusion method. Conditions: for zone of inhibition at 100 µg/disc: read-out: DIZ. Summed up:
as §1

Test [4] deals with Bacillus subtilis. In words: Antibacterial activity against Bacillus subtilis assessed as growth inhibition at 25 ug/well after 24 hrs by agar well diffusion method. The note with it: for zone of inhibition at 25 µg/disc: read-out: DIZ. Put shortly: as §1
The subject of test [5] is Bacillus subtilis. In words: Antibacterial activity against Bacillus subtilis assessed as growth inhibition at 50 ug/well after 24 hrs by agar well diffusion method. The note with it: for zone of inhibition at 50 µg/disc: read-out: DIZ. Put shortly: as §1
Test [6] deals with Bacillus subtilis. In words: Antibacterial activity against Bacillus subtilis assessed as growth inhibition at 100 ug/well after 24 hrs by agar well diffusion method. The note with it: for zone of inhibition at 100 µg/disc: read-out: DIZ. Put shortly: as §1
The test system of test [7] is Pseudomonas aeruginosa. In words: Antibacterial activity against Pseudomonas aeruginosa assessed as growth inhibition at 25 ug/well after 24 hrs by agar well diffusion method. The note with it: for zone of inhibition at 25 µg/disc: read-out: DIZ. Summed up:
as §1

The test system of test [8] is Pseudomonas aeruginosa. In words: Antibacterial activity against Pseudomonas aeruginosa assessed as growth inhibition at 50 ug/well after 24 hrs by agar well diffusion method. Conditions: for zone of inhibition at 50 µg/disc: read-out: DIZ. Summed up:
as §1

The test system of test [9] is Pseudomonas aeruginosa. In words: Antibacterial activity against Pseudomonas aeruginosa assessed as growth inhibition at 100 ug/well after 24 hrs by agar well diffusion method. The note with it: for zone of inhibition at 100 µg/disc: read-out: DIZ. Put shortly:
as §1

Test [10] has as its system Klebsiella pneumoniae. In words: Antibacterial activity against Klebsiella pneumoniae assessed as growth inhibition at 25 ug/well after 24 hrs by agar well diffusion method. The note with it: for zone of inhibition at 25 µg/disc: read-out: DIZ. Put shortly:
as §1

The test system of test [11] is Klebsiella pneumoniae. In words: Antibacterial activity against Klebsiella pneumoniae assessed as growth inhibition at 50 ug/well after 24 hrs by agar well diffusion method. Conditions: for zone of inhibition at 50 µg/disc: read-out: DIZ. Put shortly:
as §1

The subject of test [12] is Klebsiella pneumoniae. In words: Antibacterial activity against Klebsiella pneumoniae assessed as growth inhibition at 100 ug/well after 24 hrs by agar well diffusion method. The note with it: for zone of inhibition at 100 µg/disc: read-out: DIZ. Summed up: as §1
Test [13] relates to Aspergillus niger. As to the kind of experiment: Antifungal activity against Aspergillus niger assessed as inhibition of spore germination at 25 ug/well after 48 hrs by agar well diffusion method. Conditions: for zone of inhibition at 25 µg/disc: read-out: DIZ. Put shortly: (§2)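 Well diffusion using 6 mm bored wells loaded with DMSO solutions at three per-well amounts, with a DMSO negative control. Plates were held at 28 °C for 48 h, then zone of inhibition diameter was measured in mm. Runs were in duplicate and averaged.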

Test [14] relates to Aspergillus niger. In words: Antifungal activity against Aspergillus niger assessed as inhibition of spore germination at 50 ug/well after 48 hrs by agar well diffusion method. The note with it: for zone of inhibition at 50 µg/disc: read-out: DIZ. Summed up:
as §2

Turning to `Cc1ccc(-c2coc(Nc3cc(-c4ccc(C)cc4)n(-c4nc(-c5ccc(C)cc5)cs4)n3)n2)cc1`, the “growth inhibition (GI)” value with Staphylococcus aureus [1], with Pseudomonas aeruginosa [7], in the test on Pseudomonas aeruginosa [8] and with Pseudomonas aeruginosa [9] was “inactive” throughout. Besides, the zone of inhibition at 50 µg/disc in the test on Staphylococcus aureus [2] stood at 6 mm; in the test on Bacillus subtilis [5], 8 mm; in the test with Klebsiella pneumoniae [11], 8 mm; in the test with Aspergillus niger [14] it was 8 mm. The values for the zone of inhibition at 100 µg/disc with Staphylococcus aureus [3], with Bacillus subtilis [6] and in the test with Klebsiella pneumoniae [12] were 8 mm, 9 mm and 10 mm, respectively. The zone of inhibition at 25 µg/disc in the test on Bacillus subtilis [4], in the test on Klebsiella pneumoniae [10] and in the test with Aspergillus niger [13] was 6 mm each time.
Consider `Clc1ccc(-c2coc(Nc3cc(-c4ccc(Cl)cc4)n(-c4nc(-c5ccc(Cl)cc5)cs4)n3)n2)cc1`, for which the zone of inhibition at 25 µg/disc with Staphylococcus aureus [1] stood at 17 mm; with Bacillus subtilis [4], 16 mm; in the test with Pseudomonas aeruginosa [7], 9 mm; with Klebsiella pneumoniae [10] it was 17 mm; with Aspergillus niger [13], 11 mm. Also, the zone of inhibition at 50 µg/disc with Staphylococcus aureus [2] amounted to 18 mm; in the test with Bacillus subtilis [5], 18 mm; in the test with Pseudomonas aeruginosa [8], 10 mm; with Klebsiella pneumoniae [11] it was 19 mm; in the test with Aspergillus niger [14], 12 mm. The zone of inhibition at 100 µg/disc is 21 mm with Staphylococcus aureus [3], 21 mm in the test on Bacillus subtilis [6], 13 mm in the test on Pseudomonas aeruginosa [9] and 22 mm in the test on Klebsiella pneumoniae [12].
Turning to `NC(=S)n1nc(Nc2nc(-c3ccc(Cl)cc3)co2)cc1-c1ccc(Cl)cc1`, the zone of inhibition at 25 µg/disc amounted to 15 mm in the test on Staphylococcus aureus [1]; 15 mm in the test with Bacillus subtilis [4]; 8 mm in the test on Pseudomonas aeruginosa [7]; 16 mm in the test with Klebsiella pneumoniae [10]; 10 mm with Aspergillus niger [13]. The zone of inhibition at 50 µg/disc with Staphylococcus aureus [2] is 17 mm; with Bacillus subtilis [5], 16 mm; in the test with Pseudomonas aeruginosa [8], 9 mm; in the test with Klebsiella pneumoniae [11], 17 mm; in the test with Aspergillus niger [14], 11 mm. Moreover, the zone of inhibition at 100 µg/disc in the test on Staphylococcus aureus [3] worked out at 19 mm; in the test on Bacillus subtilis [6] it was 19 mm; in the test on Pseudomonas aeruginosa [9], 12 mm; with Klebsiella pneumoniae [12] it was 20 mm.
Turning to `Cc1ccc(-c2csc(Nc3cc(-c4ccc(C)cc4)n(-c4nc(-c5ccc(C)cc5)cs4)n3)n2)cc1`, the zone of inhibition at 25 µg/disc turned out to be 14 mm in the test on Staphylococcus aureus [1]; 14 mm with Bacillus subtilis [4]; 7 mm in the test on Pseudomonas aeruginosa [7]; 14 mm in the test on Klebsiella pneumoniae [10]; 15 mm in the test with Aspergillus niger [13]. Also, the zone of inhibition at 50 µg/disc amounted to 15 mm in the test on Staphylococcus aureus [2]; 15 mm in the test with Bacillus subtilis [5]; 8 mm in the test with Pseudomonas aeruginosa [8]; 15 mm with Klebsiella pneumoniae [11]; 16 mm in the test with Aspergillus niger [14]. Also, the zone of inhibition at 100 µg/disc was 18 mm in the test on Staphylococcus aureus [3], 18 mm with Bacillus subtilis [6], 11 mm in the test with Pseudomonas aeruginosa [9] and 18 mm in the test on Klebsiella pneumoniae [12].
For the molecule `Cc1ccc(-c2c[nH]c(NC3=NN(C(N)=S)[C@@H](c4ccc(C)cc4)C3)n2)cc1`, the “growth inhibition (GI)” value in the test on Staphylococcus aureus [1], with Staphylococcus aureus [2], with Staphylococcus aureus [3], with Bacillus subtilis [4], in the test with Bacillus subtilis [5] and in the test on Bacillus subtilis [6] was “inactive” in each case. The “growth inhibition (GI)” value in the test with Pseudomonas aeruginosa [7], in the test on Pseudomonas aeruginosa [8], in the test with Pseudomonas aeruginosa [9], in the test on Klebsiella pneumoniae [10], with Klebsiella pneumoniae [11] and with Klebsiella pneumoniae [12] was “inactive” each time. For the same molecule, in the test on Aspergillus niger [13], the “growth inhibition (GI)” value is “inactive”. Also, the zone of inhibition entry with Aspergillus niger [14] is “inactive”.
For the molecule `NC(=S)N1N=C(Nc2nc(-c3ccc(Cl)cc3)cs2)C[C@@H]1c1ccc(Cl)cc1`, the “growth inhibition (GI)” value with Staphylococcus aureus [1], in the test with Staphylococcus aureus [2], in the test on Staphylococcus aureus [3], with Bacillus subtilis [4], in the test with Bacillus subtilis [5] and in the test on Bacillus subtilis [6] was “inactive” throughout. For the same molecule, the “growth inhibition (GI)” value in the test on Pseudomonas aeruginosa [7], in the test with Pseudomonas aeruginosa [8], with Pseudomonas aeruginosa [9], with Klebsiella pneumoniae [10], in the test on Klebsiella pneumoniae [11] and in the test with Klebsiella pneumoniae [12] was “inactive” each time. Also, the “growth inhibition (GI)” value in the test with Aspergillus niger [13] is “inactive”. Also, the zone of inhibition entry with Aspergillus niger [14] was “inactive”.
As for `NC(=S)N1N=C(Nc2nc(-c3ccc(Cl)cc3)co2)C[C@@H]1c1ccc(Cl)cc1`, the “growth inhibition (GI)” value in the test on Staphylococcus aureus [1], in the test on Staphylococcus aureus [2], with Staphylococcus aureus [3], in the test on Bacillus subtilis [4], in the test on Bacillus subtilis [5] and in the test with Bacillus subtilis [6] was “inactive” throughout. Besides, the “growth inhibition (GI)” value with Pseudomonas aeruginosa [7], with Pseudomonas aeruginosa [8], in the test with Pseudomonas aeruginosa [9], in the test on Klebsiella pneumoniae [10], in the test on Klebsiella pneumoniae [11] and with Klebsiella pneumoniae [12] was “inactive” throughout. The “growth inhibition (GI)” value in the test with Aspergillus niger [13] was “inactive”. Further, in the test on Aspergillus niger [14], the zone of inhibition result was “inactive”.
Take `NC(=S)N1N=C(Nc2nc(-c3ccccc3)c[nH]2)C[C@@H]1c1ccccc1`: the “growth inhibition (GI)” value with Staphylococcus aureus [1], in the test on Staphylococcus aureus [2], with Staphylococcus aureus [3], in the test with Bacillus subtilis [4], with Bacillus subtilis [5] and in the test on Bacillus subtilis [6] was “inactive” each time. Moreover, the “growth inhibition (GI)” value in the test with Pseudomonas aeruginosa [7], in the test with Pseudomonas aeruginosa [8], in the test on Pseudomonas aeruginosa [9], in the test with Klebsiella pneumoniae [10], in the test with Klebsiella pneumoniae [11] and in the test on Aspergillus niger [13] was “inactive” each time. Besides, the zone of inhibition at 100 µg/disc in the test on Klebsiella pneumoniae [12] was found to be 6 mm. The zone of inhibition entry with Aspergillus niger [14] is “inactive”.
Turning to `c1ccc(-c2coc(Nc3cc(-c4ccccc4)n(-c4nc(-c5ccccc5)cs4)n3)n2)cc1`, the zone of inhibition at 25 µg/disc in the test on Staphylococcus aureus [1] was determined as 8 mm; with Bacillus subtilis [4], 8 mm; with Klebsiella pneumoniae [10] it was 8 mm; in the test with Aspergillus niger [13] it was 9 mm. In addition, the zone of inhibition at 50 µg/disc with Staphylococcus aureus [2], in the test with Bacillus subtilis [5], in the test with Klebsiella pneumoniae [11] and in the test with Aspergillus niger [14] was 10 mm each time. In addition, the zone of inhibition at 100 µg/disc in the test on Staphylococcus aureus [3] worked out at 13 mm; with Bacillus subtilis [6] it was 12 mm; in the test on Pseudomonas aeruginosa [9], 6 mm; with Klebsiella pneumoniae [12], 13 mm. Also, the “growth inhibition (GI)” value in the test with Pseudomonas aeruginosa [7] and with Pseudomonas aeruginosa [8] was “inactive” throughout.
In the case of `NC(=S)N1N=C(Nc2nc(-c3ccccc3)cs2)C[C@@H]1c1ccccc1`, the “growth inhibition (GI)” value in the test with Staphylococcus aureus [1], with Staphylococcus aureus [2], in the test with Staphylococcus aureus [3], in the test on Bacillus subtilis [4], in the test with Bacillus subtilis [5] and in the test with Bacillus subtilis [6] was “inactive” throughout. For the same molecule, the “growth inhibition (GI)” value in the test with Pseudomonas aeruginosa [7], in the test with Pseudomonas aeruginosa [8], in the test with Pseudomonas aeruginosa [9], in the test with Klebsiella pneumoniae [10], with Klebsiella pneumoniae [11] and in the test with Klebsiella pneumoniae [12] was “inactive” throughout. The “growth inhibition (GI)” value in the test with Aspergillus niger [13] was “inactive”. In the test with Aspergillus niger [14], the zone of inhibition result is “inactive”.
In the case of `Cc1ccc(-c2c[nH]c(Nc3cc(-c4ccc(C)cc4)n(C(N)=S)n3)n2)cc1`, the zone of inhibition at 25 µg/disc in the test with Staphylococcus aureus [1] was 10 mm; in the test with Bacillus subtilis [4] it was 9 mm; in the test on Klebsiella pneumoniae [10], 10 mm; in the test with Aspergillus niger [13] it was 14 mm. Moreover, the zone of inhibition at 50 µg/disc in the test with Staphylococcus aureus [2] is 12 mm; in the test on Bacillus subtilis [5] it was 10 mm; with Klebsiella pneumoniae [11], 12 mm; in the test on Aspergillus niger [14], 15 mm. Also, the zone of inhibition at 100 µg/disc in the test on Staphylococcus aureus [3] is 14 mm; in the test with Bacillus subtilis [6], 13 mm; in the test with Pseudomonas aeruginosa [9] it was 7 mm; with Klebsiella pneumoniae [12], 14 mm. Further, the “growth inhibition (GI)” value with Pseudomonas aeruginosa [7] and in the test with Pseudomonas aeruginosa [8] was “inactive” in each case.
